Test results published in ChEMBL document CHEMBL3286203, “Reactive oxygen species (ROS) inducible DNA cross-linking agents and their effect on cancer cells and normal lymphocytes” (J Med Chem, 2014).
The source made the active and inactive calls. The rule behind the calls is not given here.

Experiments:
M14 = test: Cytotoxicity against human M14 cells assessed as growth inhibition at 10 uM after 48 hrs by SRB assay; assay type: functional, cell-based
How it was run: (§1)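 NCI DTP 60-cell-line screen run at the NCI. Cells were grown in RPMI 1640 with 5% FBS and 2 mM L-glutamine. They were seeded at 5000–40 000 cells/well depending on doubling time and grown in two plates per line. Each was exposed to a single 10 μM dose for 48 h at 37 °C, 5% CO2, 95% air, 100% humidity. Read-out was percent growth.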

MCF7 = test: Cytotoxicity against human MCF7 cells assessed as growth inhibition at 10 uM after 48 hrs by SRB assay; assay type: functional, cell-based
How it was run: (§2)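 Single-dose screen run by the NCI Developmental Therapeutics Program (NCI-60). Cells were grown in RPMI 1640 with 5% fetal bovine serum and 2 mM L-glutamine. They were plated at 5000–40 000 cells/well, depending on doubling time. Each line was run in two plates and exposed to 10 μM drug for 48 h at 37 °C, 5% CO2, 100% humidity. Read-out was growth percent.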

786-0 = test: Cytotoxicity against human 786-0 cells assessed as growth inhibition at 10 uM after 48 hrs by SRB assay; assay type: functional, cell-based; how it was run: as §1
K562 = test: Cytotoxicity against human K562 cells assessed as growth inhibition at 10 uM after 48 hrs by SRB assay; assay type: functional, cell-based; how it was run: as §1
NCI-H522 = test: Cytotoxicity against human NCI-H522 cells assessed as growth inhibition at 10 uM after 48 hrs by SRB assay; assay type: functional, cell-based; how it was run: as §2
IGROV-1 = test: Cytotoxicity against human IGROV1 cells assessed as growth inhibition at 10 uM after 48 hrs by SRB assay; assay type: functional, cell-based; how it was run: as §1
SK-MEL-28 = test: Cytotoxicity against human SK-MEL-28 cells assessed as growth inhibition at 10 uM after 48 hrs by SRB assay; assay type: functional, cell-based; how it was run: as §2
HT-29 = test: Cytotoxicity against human HT-29 cells assessed as growth inhibition at 10 uM after 48 hrs by SRB assay; assay type: functional, cell-based; how it was run: as §1
T47D = test: Cytotoxicity against human T47D cells assessed as growth inhibition at 10 uM after 48 hrs by SRB assay; assay type: functional, cell-based
How it was run: (§3)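 NCI-60 DTP human tumour line screen. Cells grown in RPMI 1640 with 5% fetal bovine serum and 2 mM L-glutamine, plated at 5000–40 000 cells/well according to doubling time. Single dose of 10 μM for 48 h at 37 °C, 5% CO2, 95% air, 100% humidity, two plates per line. Read-out is growth percent.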

A549 = test: Cytotoxicity against human A549 cells assessed as growth inhibition at 10 uM after 48 hrs by SRB assay; assay type: functional, cell-based; how it was run: as §1
RPMI-8226 = test: Cytotoxicity against human RPMI8226 cells assessed as growth inhibition at 10 uM after 48 hrs by SRB assay; assay type: functional, cell-based; how it was run: as §2
MDA-MB-231 = test: Cytotoxicity against human MDA-MB-231 cells assessed as growth inhibition at 10 uM after 48 hrs by SRB assay; assay type: functional, cell-based; how it was run: as §2
A498 = test: Cytotoxicity against human A498 cells assessed as growth inhibition at 10 uM after 48 hrs by SRB assay; assay type: functional, cell-based; how it was run: as §1
TK-10 = test: Cytotoxicity against human TK10 cells assessed as growth inhibition at 10 uM after 48 hrs by SRB assay; assay type: functional, cell-based; how it was run: as §3
SN12C = test: Cytotoxicity against human SN12C cells assessed as growth inhibition at 10 uM after 48 hrs by SRB assay; assay type: functional, cell-based; how it was run: as §3
HCT-116 = test: Cytotoxicity against human HCT116 cells assessed as growth inhibition at 10 uM after 48 hrs by SRB assay; assay type: functional, cell-based; how it was run: as §1
SF-539 = test: Cytotoxicity against human SF539 cells assessed as growth inhibition at 10 uM after 48 hrs by SRB assay; assay type: functional, cell-based; how it was run: as §2
MDA-MB-435 = test: Cytotoxicity against human MDA-MB-435 cells assessed as growth inhibition at 10 uM after 48 hrs by SRB assay; assay type: functional, cell-based; how it was run: as §2
OVCAR-5 = test: Cytotoxicity against human OVCAR5 cells assessed as growth inhibition at 10 uM after 48 hrs by SRB assay; assay type: functional, cell-based; how it was run: as §2
MDA-MB-468 = test: Cytotoxicity against human MDA-MB-468 cells assessed as growth inhibition at 10 uM after 48 hrs by SRB assay; assay type: functional, cell-based; how it was run: as §2
SK-MEL-2 = test: Cytotoxicity against human SK-MEL-2 cells assessed as growth inhibition at 10 uM after 48 hrs by SRB assay; assay type: functional, cell-based; how it was run: as §2
HCT-15 = test: Cytotoxicity against human HCT15 cells assessed as growth inhibition at 10 uM after 48 hrs by SRB assay; assay type: functional, cell-based; how it was run: as §1
Hs-578T = test: Cytotoxicity against human Hs578T cells assessed as growth inhibition at 10 uM after 48 hrs by SRB assay; assay type: functional, cell-based; how it was run: as §1
Malme-3M = test: Cytotoxicity against human MALME-3M cells assessed as growth inhibition at 10 uM after 48 hrs by SRB assay; assay type: functional, cell-based; how it was run: as §1
NCI-H226 = test: Cytotoxicity against human NCI-H226 cells assessed as growth inhibition at 10 uM after 48 hrs by SRB assay; assay type: functional, cell-based; how it was run: as §2
HCC 2998 = test: Cytotoxicity against human HCC2998 cells assessed as growth inhibition at 10 uM after 48 hrs by SRB assay; assay type: functional, cell-based; how it was run: as §1
NCI-H460 = test: Cytotoxicity against human NCI-H460 cells assessed as growth inhibition at 10 uM after 48 hrs by SRB assay; assay type: functional, cell-based; how it was run: as §2
KM12 = test: Cytotoxicity against human KM12 cells assessed as growth inhibition at 10 uM after 48 hrs by SRB assay; assay type: functional, cell-based; how it was run: as §1
NCI-H322M = test: Cytotoxicity against human NCI-H322M cells assessed as growth inhibition at 10 uM after 48 hrs by SRB assay; assay type: functional, cell-based; how it was run: as §2
RXF 393 = test: Cytotoxicity against human RXF393 cells assessed as growth inhibition at 10 uM after 48 hrs by SRB assay; assay type: functional, cell-based; how it was run: as §2
DU-145 = test: Cytotoxicity against human DU145 cells assessed as growth inhibition at 10 uM after 48 hrs by SRB assay; assay type: functional, cell-based; how it was run: as §1
PC-3 = test: Cytotoxicity against human PC3 cells assessed as growth inhibition at 10 uM after 48 hrs by SRB assay; assay type: functional, cell-based; how it was run: as §2
SF-268 = test: Cytotoxicity against human SF268 cells assessed as growth inhibition at 10 uM after 48 hrs by SRB assay; assay type: functional, cell-based; how it was run: as §2
NCI-H23 = test: Cytotoxicity against human NCI-H23 cells assessed as growth inhibition at 10 uM after 48 hrs by SRB assay; assay type: functional, cell-based; how it was run: as §2
SK-MEL-5 = test: Cytotoxicity against human SK-MEL-5 cells assessed as growth inhibition at 10 uM after 48 hrs by SRB assay; assay type: functional, cell-based; how it was run: as §2
UACC-62 = test: Cytotoxicity against human UACC62 cells assessed as growth inhibition at 10 uM after 48 hrs by SRB assay; assay type: functional, cell-based; how it was run: as §3
[1] = Induction of [32P]-labeled 49-mer oligonucleotide duplex DNA 12 with GNC sequence at terminus (unknown origin) interstrand cross-linking at 1 mM after 16 hrs by PAGE in presence of H2O2
How it was run: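 32P-labelled 12a (1.0 μM) annealed with 1.5 equiv of 12b in 10 mM potassium phosphate pH 7 / 100 mM NaCl (65 °C for 3 min, then slow cooling). Duplex incubated with compound (final 1 μM–5 mM), with or without H2O2, in NaCl and potassium phosphate pH 8 at room temperature for 16 h. Quenched in formamide; 20% denaturing PAGE.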

SMILES	growth inhibition (GI) (M14)	growth inhibition (GI) (MCF7)	growth inhibition (GI) (786-0)	growth inhibition (GI) (K562)	growth inhibition (GI) (NCI-H522)	growth inhibition (GI) (IGROV-1)	growth inhibition (GI) (SK-MEL-28)	growth inhibition (GI) (HT-29)	growth inhibition (GI) (T47D)	growth inhibition (GI) (A549)	growth inhibition (GI) (RPMI-8226)	growth inhibition (GI) (MDA-MB-231)	growth inhibition (GI) (A498)	growth inhibition (GI) (TK-10)	growth inhibition (GI) (SN12C)	growth inhibition (GI) (HCT-116)	growth inhibition (GI) (SF-539)	growth inhibition (GI) (MDA-MB-435)	growth inhibition (GI) (OVCAR-5)	growth inhibition (GI) (MDA-MB-468)	also measured
CC1(C)OB(c2ccc(COC(=O)N(CCCl)CCCl)cc2)OC1(C)C	inactive	inactive	inactive	inactive	inactive	inactive	inactive	inactive	inactive	inactive	inactive	inactive	inactive	inactive	inactive	inactive	inactive	inactive	inactive	inactive	growth inhibition (GI) (SK-MEL-2): inactive; growth inhibition (GI) (HCT-15): inactive; growth inhibition (GI) (Hs-578T): inactive; growth inhibition (GI) (Malme-3M): inactive; growth inhibition (GI) (NCI-H226): inactive; growth inhibition (GI) (HCC 2998): inactive; growth inhibition (GI) (NCI-H460): inactive; growth inhibition (GI) (KM12): inactive; growth inhibition (GI) (NCI-H322M): inactive; growth inhibition (GI) (RXF 393): inactive; growth inhibition (GI) (DU-145): inactive; growth inhibition (GI) (PC-3): inactive; growth inhibition (GI) (SF-268): inactive; growth inhibition (GI) (NCI-H23): inactive; growth inhibition (GI) (SK-MEL-5): inactive; growth inhibition (GI) (UACC-62): inactive; Activity [1]: inactive
CC1(C)OB(c2ccc(N(CCCl)CCOS(C)(=O)=O)cc2)OC1(C)C	Active	Active	Active	Active	Active	Active	Active	Active	Active	Active	Active	Active	Active	Active	Active	Active	Active	Active	Active	Active	growth inhibition (GI) (SK-MEL-2): Active; growth inhibition (GI) (HCT-15): Active; growth inhibition (GI) (Hs-578T): Active; growth inhibition (GI) (Malme-3M): Active; growth inhibition (GI) (NCI-H226): Active; growth inhibition (GI) (HCC 2998): Active; growth inhibition (GI) (NCI-H460): Active; growth inhibition (GI) (KM12): Active; growth inhibition (GI) (NCI-H322M): Active; growth inhibition (GI) (RXF 393): Active; growth inhibition (GI) (DU-145): Active; growth inhibition (GI) (PC-3): Active; growth inhibition (GI) (SF-268): Active; growth inhibition (GI) (NCI-H23): Active; growth inhibition (GI) (SK-MEL-5): Active; growth inhibition (GI) (UACC-62): Active; Activity [1]: 37%
CC1(C)OB(c2ccc(N(CCBr)CCOS(C)(=O)=O)cc2)OC1(C)C	Active	Active	Active	Active	Active	Active	Active	Active	Active	Active	Active	Active	Active	Active	Active	Active	Active	Active	Active	Active	growth inhibition (GI) (SK-MEL-2): Active; growth inhibition (GI) (HCT-15): Active; growth inhibition (GI) (Hs-578T): Active; growth inhibition (GI) (Malme-3M): Active; growth inhibition (GI) (NCI-H226): Active; growth inhibition (GI) (HCC 2998): Active; growth inhibition (GI) (NCI-H460): Active; growth inhibition (GI) (KM12): Active; growth inhibition (GI) (NCI-H322M): Active; growth inhibition (GI) (RXF 393): Active; growth inhibition (GI) (DU-145): Active; growth inhibition (GI) (PC-3): Active; growth inhibition (GI) (SF-268): Active; growth inhibition (GI) (NCI-H23): Active; growth inhibition (GI) (SK-MEL-5): Active; growth inhibition (GI) (UACC-62): Active; Activity [1]: 37%
CC1(C)OB(c2ccc(N(CCBr)CCBr)cc2)OC1(C)C	Active	Active	Active	Active	Active	Active	Active	Active	Active	Active	Active	Active	Active	Active	Active	Active	Active	Active	Active	Active	growth inhibition (GI) (SK-MEL-2): Active; growth inhibition (GI) (HCT-15): Active; growth inhibition (GI) (Hs-578T): Active; growth inhibition (GI) (Malme-3M): Active; growth inhibition (GI) (NCI-H226): Active; growth inhibition (GI) (HCC 2998): Active; growth inhibition (GI) (NCI-H460): Active; growth inhibition (GI) (KM12): Active; growth inhibition (GI) (NCI-H322M): Active; growth inhibition (GI) (RXF 393): Active; growth inhibition (GI) (DU-145): Active; growth inhibition (GI) (PC-3): Active; growth inhibition (GI) (SF-268): Active; growth inhibition (GI) (NCI-H23): Active; growth inhibition (GI) (SK-MEL-5): Active; growth inhibition (GI) (UACC-62): Active; Activity [1]: 37%
